Laboratory results taken from ChEMBL document CHEMBL1255440, “An antimicrobial peptide that targets DNA repair intermediates in vitro inhibits Salmonella growth within murine macrophages” (Antimicrob Agents Chemother, 2010).
Calls of active or inactive are those of the source. The rule behind the calls is not given here.

Test system: Salmonella typhimurium
Assay: Antibacterial activity against 1 MOI Salmonella enterica subsp. enterica serovar Typhimurium infected in mouse J774A1 cells assessed as reduction in bacterial growth at 2.5 times MIC
Format: functional, organism-based
Details: J774.A1
Procedure, shortened: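 J774A.1 cells or thioglycolate-elicited BALB/c peritoneal macrophages seeded at 200,000/well, overnight 37°C 5% CO2; infected with GFP strain SDT1416, 1 h invasion, washed, 1 h in DMEM with 15 μg/ml gentamicin. Then fresh DMEM plus 15 μg/ml gentamicin with or without peptide (DMSO vehicle) for 24 h at 37°C; macrophages lysed with 1% Triton X-100, plated on LB agar for CFU.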

With `N=C(N)NCCC[C@H](NC(=O)[C@H](CS)NC(=O)[C@H](Cc1ccc(O)cc1)NC(=O)[C@H](Cc1c[nH]c2ccccc12)NC(=O)[C@H](CCCNC(=N)N)NC(=O)[C@@H](N)Cc1c[nH]c2ccccc12)C(=O)O` the Activity was “Active”.
